Experimental data from ChEMBL document CHEMBL1150393, “Evaluation of radiolabeled (hetero)aromatic analogues of N-(2-diethylaminoethyl)-4-iodobenzamide for imaging and targeted radionuclide therapy of melanoma” (J Med Chem, 2008).

Assays:
Liver = experiment: Biodistribution in liver of C57BL/6 mouse bearing mouse B16-F0 cells at 0.74 to 0.92 MBq, iv after 3 hrs; assay type: ADME, organism-based; settings: in vivo
In short: (§1)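 Male C57BL6 mice with s.c. left-flank B16-F0 melanoma (5 × 10⁵ cells in PBS). Two mice per time point frozen in liquid nitrogen after CO₂ sacrifice. Eight 40 µm whole-body cryosections per mouse read by multiwire proportional counter. cpm/mm² converted to kBq/g and expressed as %ID/g.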

[1] = Biodistribution in Stomach content of C57BL/6 mouse bearing mouse B16-F0 cells at 0.74 to 0.92 MBq, iv after 72 hrs; assay type: ADME, organism-based; settings: in vivo; in short: as §1
[2] = Ratio of drug level in tumor to liver of C57BL/6 mouse bearing mouse B16-F0 cells at 0.74 to 0.92 MBq, iv after 3 hrs; assay type: ADME, organism-based; settings: in vivo
In short: (§2)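 Tumour and organ radioactive concentrations came from whole-body cryosection counting (40 µm slices, eight per mouse, two mice per time) after tail-vein injection of the [¹²⁵I]-labelled compound (0.1 µmol) into male C57BL6 mice bearing s.c. B16-F0 melanoma. Each value is the ratio of the tumour concentration to the organ concentration.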

[3] = Partition coefficient, log P in phosphate buffer solution at pH 7.4; assay type: physicochemical
In short: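 Shake-flask partition: 50 µM [¹²⁵I]-labelled compound in phosphate buffer pH 7.4 was mixed with 2 mL n-octanol. Each phase was γ-counted, P was taken as the octanol/buffer activity ratio, and log P was reported.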

Brain [4] = experiment: Biodistribution in brain of C57BL/6 mouse bearing mouse B16-F0 cells at 0.74 to 0.92 MBq, iv after 3 hrs; assay type: ADME, organism-based; settings: in vivo; in short: as §1
[5] = Biodistribution in Stomach content of C57BL/6 mouse bearing mouse B16-F0 cells at 0.74 to 0.92 MBq, iv after 1 hr; assay type: ADME, organism-based; settings: in vivo; in short: as §1
[6] = Ratio of drug level in tumor to lung of C57BL/6 mouse bearing mouse B16-F0 cells at 0.74 to 0.92 MBq, iv after 6 hrs; assay type: ADME, organism-based; settings: in vivo; in short: as §2
[7] = Biodistribution in uvea of C57BL/6 mouse bearing mouse B16-F0 cells at 0.74 to 0.92 MBq, iv after 6 hrs; assay type: ADME, organism-based, Uveal tract; settings: in vivo
In short: (§3)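 [¹²⁵I]-labelled compound given iv by tail vein (0.1 µmol per mouse) to male C57BL6 mice bearing s.c. B16-F0 flank tumours (5 × 10⁵ cells in PBS). Two mice per time point were killed by CO₂, frozen in liquid nitrogen and cut into 40 µm cryosections, eight slices per mouse. Slice radioactivity was read on a multiwire proportional counter, converted to kBq/g and reported as %ID/g.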

Blood = experiment: Biodistribution in blood of C57BL/6 mouse bearing mouse B16-F0 cells at 0.74 to 0.92 MBq, iv after 3 hrs; assay type: ADME, organism-based; settings: in vivo; in short: as §1
[8] = Ratio of drug level in tumor to lung of C57BL/6 mouse bearing mouse B16-F0 cells at 0.74 to 0.92 MBq, iv after 3 hrs; assay type: ADME, organism-based; settings: in vivo; in short: as §2
Kidney = experiment: Biodistribution in kidney of C57BL/6 mouse bearing mouse B16-F0 cells at 0.74 to 0.92 MBq, iv after 3 hrs; assay type: ADME, organism-based; settings: in vivo; in short: as §1
[9] = Biodistribution in gall bladder of C57BL/6 mouse bearing mouse B16-F0 cells at 0.74 to 0.92 MBq, iv after 6 hrs; assay type: ADME, organism-based; settings: in vivo; in short: as §1
[10] = Biodistribution in uvea of C57BL/6 mouse bearing mouse B16-F0 cells at 0.74 to 0.92 MBq, iv after 24 hrs; assay type: ADME, organism-based, Uveal tract; settings: in vivo; in short: as §3
Lung [11] = experiment: Biodistribution in lung of C57BL/6 mouse bearing mouse B16-F0 cells at 0.74 to 0.92 MBq, iv after 1 hr; assay type: ADME, organism-based; settings: in vivo; in short: as §1
[12] = Biodistribution in tumor of C57BL/6 mouse bearing mouse B16-F0 cells at 0.74 to 0.92 MBq, iv after 72 hrs; assay type: ADME, organism-based, Neoplasm; settings: in vivo; in short: as §3
Thyroid gland [13] = experiment: Biodistribution in thyroid of C57BL/6 mouse bearing mouse B16-F0 cells at 0.74 to 0.92 MBq, iv after 24 hrs; assay type: ADME, organism-based; settings: in vivo; in short: as §3
[14] = Ratio of drug level in tumor to liver of C57BL/6 mouse bearing mouse B16-F0 cells at 0.74 to 0.92 MBq, iv after 6 hrs; assay type: ADME, organism-based; settings: in vivo; in short: as §2
Muscle tissue [15] = experiment: Biodistribution in muscle of C57BL/6 mouse bearing mouse B16-F0 cells at 0.74 to 0.92 MBq, iv after 1 hr; assay type: ADME, organism-based; settings: in vivo; in short: as §1
Lung [16] = experiment: Biodistribution in lung of C57BL/6 mouse bearing mouse B16-F0 cells at 0.74 to 0.92 MBq, iv after 6 hrs; assay type: ADME, organism-based; settings: in vivo; in short: as §1
Muscle tissue [17] = experiment: Biodistribution in muscle of C57BL/6 mouse bearing mouse B16-F0 cells at 0.74 to 0.92 MBq, iv after 6 hrs; assay type: ADME, organism-based; settings: in vivo; in short: as §1
[18] = Ratio of drug level in tumor to brain of C57BL/6 mouse bearing mouse B16-F0 cells at 0.74 to 0.92 MBq, iv after 6 hrs; assay type: ADME, organism-based; settings: in vivo; in short: as §2
[19] = Biodistribution in intestinal content of C57BL/6 mouse bearing mouse B16-F0 cells at 0.74 to 0.92 MBq, iv after 6 hrs; assay type: ADME, organism-based; settings: in vivo; in short: as §1
[20] = Biodistribution in Stomach content of C57BL/6 mouse bearing mouse B16-F0 cells at 0.74 to 0.92 MBq, iv after 24 hrs; assay type: ADME, organism-based; settings: in vivo; in short: as §1
Pancreas [21] = experiment: Biodistribution in pancreas of C57BL/6 mouse bearing mouse B16-F0 cells at 0.74 to 0.92 MBq, iv after 3 hrs; assay type: ADME, organism-based; settings: in vivo; in short: as §1
Brain [22] = experiment: Biodistribution in brain of C57BL/6 mouse bearing mouse B16-F0 cells at 0.74 to 0.92 MBq, iv after 6 hrs; assay type: ADME, organism-based; settings: in vivo; in short: as §1
Thyroid gland [23] = experiment: Biodistribution in thyroid of C57BL/6 mouse bearing mouse B16-F0 cells at 0.74 to 0.92 MBq, iv after 1 hr; assay type: ADME, organism-based; settings: in vivo; in short: as §3
Thyroid gland [24] = experiment: Biodistribution in thyroid of C57BL/6 mouse bearing mouse B16-F0 cells at 0.74 to 0.92 MBq, iv after 72 hrs; assay type: ADME, organism-based; settings: in vivo; in short: as §3
Spleen = experiment: Biodistribution in spleen of C57BL/6 mouse bearing mouse B16-F0 cells at 0.74 to 0.92 MBq, iv after 72 hrs; assay type: ADME, organism-based; settings: in vivo; in short: as §3
Pancreas [25] = experiment: Biodistribution in pancreas of C57BL/6 mouse bearing mouse B16-F0 cells at 0.74 to 0.92 MBq, iv after 6 hrs; assay type: ADME, organism-based; settings: in vivo; in short: as §1

SMILES | Drug uptake (Liver) | Ratio [2] | logD [3] | Drug uptake (Brain [4]) | Drug uptake [5] | Ratio [6] | Drug uptake [7] | Drug uptake (Blood) | Ratio [8] | Drug uptake (Kidney) | Drug uptake [10] | Drug uptake (Lung [11]) | Drug uptake [12] | Drug uptake (Thyroid gland [13]) | Ratio [14] | Drug uptake (Muscle tissue [15]) | Drug uptake (Lung [16]) | Drug uptake (Muscle tissue [17]) | Drug uptake [19] | Drug uptake [20] | further results
CCN(CC)CCNC(=O)c1cnc2cc([125I])ccc2n1.Cl.Cl | 8.87 % ID/g | 3.12 | 1.12 | 1.03 % ID/g | 24.33 % ID/g | 9.13 | 32.3 % ID/g | 2.91 % ID/g | 4.87 | 9.3 % ID/g | 32.44 % ID/g | 7.83 % ID/g | 12.5 % ID/g | 94.22 % ID/g | 5.4 | 2.04 % ID/g | 4.46 % ID/g | 0.87 % ID/g | – | – | Drug uptake [1]: 2.23 % ID/g; Drug uptake [9]: 33.38 % ID/g
CCN(CC)CCNC(=O)c1ccc2cc([125I])ccc2c1.Cl | 4.75 % ID/g | 2.4 | 1.33 | 0.78 % ID/g | 27.82 % ID/g | 4.22 | 12.76 % ID/g | 1.77 % ID/g | 2.57 | 5.65 % ID/g | 12.28 % ID/g | 11.82 % ID/g | 1.5 % ID/g | – | 3.28 | 1.92 % ID/g | 2.12 % ID/g | 0.38 % ID/g | 18.72 % ID/g | 3.1 % ID/g | Ratio [18]: 35.8; Drug uptake (Pancreas [21]): 8.19 % ID/g; Drug uptake (Brain [22]): 0.25 % ID/g
CCN(CC)CCNC(=O)c1ccc2cncc([125I])c2n1.Cl.Cl | 2.27 % ID/g | 6.1 | 0.51 | – | 17.58 % ID/g | 9.03 | 13.15 % ID/g | 1.88 % ID/g | 7.41 | 1.51 % ID/g | 10 % ID/g | 2.36 % ID/g | 3.3 % ID/g | 115.66 % ID/g | 7.69 | 0.86 % ID/g | 1.26 % ID/g | 0.24 % ID/g | 43.48 % ID/g | 0.62 % ID/g | Drug uptake [1]: 2.13 % ID/g; Drug uptake [9]: 28.67 % ID/g; Drug uptake (Thyroid gland [23]): 20.16 % ID/g
CCN(CC)CCNC(=O)c1cc2cc([125I])ccc2o1.Cl | 2.74 % ID/g | 2.74 | 1.57 | 0.24 % ID/g | 17.09 % ID/g | 13.3 | 13.91 % ID/g | 1.91 % ID/g | 5.9 | 3.09 % ID/g | 9.95 % ID/g | 5.17 % ID/g | 2 % ID/g | 30.38 % ID/g | 4.41 | 0.96 % ID/g | 1.45 % ID/g | 0.19 % ID/g | 135.67 % ID/g | 1.61 % ID/g | Drug uptake (Thyroid gland [24]): 15.7 % ID/g; Drug uptake (Thyroid gland [23]): 16.78 % ID/g
CCN(CC)CCNC(=O)c1cc2c([125I])cccc2cn1.Cl.Cl | 2.02 % ID/g | 3.52 | 1.65 | 0.09 % ID/g | 23.01 % ID/g | 3.86 | 18.02 % ID/g | 2.65 % ID/g | 2.58 | 2.66 % ID/g | 14.55 % ID/g | 3.68 % ID/g | 3.1 % ID/g | 88.65 % ID/g | 5.14 | 0.74 % ID/g | 2.05 % ID/g | – | 29.16 % ID/g | 0.75 % ID/g | Drug uptake (Thyroid gland [24]): 132.79 % ID/g; Drug uptake (Thyroid gland [23]): 16.88 % ID/g; Drug uptake (Spleen): 1.62 % ID/g
CCN(CC)CCNC(=O)c1ccc([125I])nc1.Cl.Cl | 3.01 % ID/g | 3.08 | -0.29 | 0.22 % ID/g | 34.8 % ID/g | 2.17 | 11.5 % ID/g | 4.22 % ID/g | 2.34 | 3.26 % ID/g | 6.07 % ID/g | 7.59 % ID/g | 0.9 % ID/g | 111.3 % ID/g | 3.33 | 1.48 % ID/g | 3.21 % ID/g | 0.53 % ID/g | 2.98 % ID/g | 1.46 % ID/g | Drug uptake (Thyroid gland [24]): 178.8 % ID/g; Ratio [18]: 58.08; Drug uptake [9]: 4.9 % ID/g; Drug uptake (Thyroid gland [23]): 25.29 % ID/g; Drug uptake (Pancreas [21]): 2.53 % ID/g; Drug uptake (Brain [22]): 0.12 % ID/g; Drug uptake (Pancreas [25]): 2.27 % ID/g
